Measured values: ChEMBL document CHEMBL3868616, “Synthesis and biological evaluation of hesperetin derivatives as agents inducing apoptosis” (2017)
The source made the active and inactive calls. The rule behind the calls is not given here.

Tests used:
[1] = Anticlonogenic activity in human HCT116 cells after 6 days by crystal violet staining based assay; format: functional; conditions: HCT-116, 144 h
How it was run: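 HCT116 colon cancer cells, long-term clonogenic survival assay. Compound exposure for six days at 0, 5, 10 and 20 µM (results section also lists 40 µM). Colonies stained with 0.1% crystal violet and quantified by densitometry. GI50 computed from the concentration–response data.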

HCT-116 [2] = assay: Induction of apoptosis in human HCT116 cells assessed as viable cells at 50 uM after 24 hrs by FITC-annexin V/propidium iodide staining based fluorescence assay (reference value: 90%); format: functional; conditions: HCT-116, 24 h, read-out: Activity
HCT-116 [3] = assay: Induction of apoptosis in human HCT116 cells assessed as late apoptotic cells at 50 uM after 24 hrs by FITC-annexin V/propidium iodide staining based fluorescence assay (reference value: 3%); format: functional
HCT-116 [4] = assay: Induction of apoptosis in human HCT116 cells assessed as necrotic cells at 50 uM after 24 hrs by FITC-annexin V/propidium iodide staining based fluorescence assay (reference value: 2%); format: functional
[5] = Cytotoxicity against human HCT116 cells assessed as decrease in cell viability at 80 uM after 24 hrs by CCK-8 assay; format: functional, HCT-116
How it was run: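 HCT116 cells seeded at 5 × 10^3 per well and treated 24 h at 10, 20, 40, 80 and 100 µM. Viability read with CCK-8 as absorbance at 450 nm. Compared with vehicle by one-way ANOVA followed by Sidak's multiple comparisons test.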

[6] = target: Mitogen-activated protein kinase 9 (Homo sapiens) (UniProt P45984); assay: Increase in JNK2 phosphorylation at Thr183/Tyr185 residues in human HCT116 cells at 50 to 200 uM after 12 hrs by Western blot analysis; format: cell-based; conditions: HCT-116
How it was run: (§1)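 HCT116 cells exposed to 0, 50, 100 or 200 µM for 1 and 12 h. Whole-cell lysates immunoblotted with an antibody specific for phospho-JNK1/2 (Thr183/Tyr185), with GAPDH as the internal loading control.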

HCT-116 [7] = assay: Induction of apoptosis in human HCT116 cells assessed as early apoptotic cells at 50 uM after 24 hrs by FITC-annexin V/propidium iodide staining based fluorescence assay (reference value: 6%); format: functional
[8] = target: Mitogen-activated protein kinase 8 (Homo sapiens) (UniProt P45983); assay: Increase in JNK1 phosphorylation at Thr183/Tyr185 residues in human HCT116 cells at 50 to 200 uM after 12 hrs by Western blot analysis; format: cell-based; conditions: HCT-116; how it was run: as §1
[9] = target: Mitogen-activated protein kinase 8 (Homo sapiens) (UniProt P45983); assay: Increase in JNK1 phosphorylation at Thr183/Tyr185 residues in human HCT116 cells at 50 to 200 uM measured up to 1 hr by Western blot analysis; format: cell-based; conditions: HCT-116; how it was run: as §1
HCT-116 [10] = assay: Induction of apoptosis in human HCT116 cells assessed as increase in PARP cleavage at 50 uM measured up to 24 hrs by immuno blot analysis; format: functional, cell-based
How it was run: (§2)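 HCT116 cells exposed to 50 µM for 0, 12 and 24 h. Total cell lysates immunoblotted with antibodies against cleaved caspase-9, cleaved caspase-3 and PARP.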

[11] = target: Mitogen-activated protein kinase 9 (Homo sapiens) (UniProt P45984); assay: Increase in JNK2 phosphorylation at Thr183/Tyr185 residues in human HCT116 cells at 50 to 200 uM measured up to 1 hr by Western blot analysis; format: cell-based; conditions: HCT-116; how it was run: as §1
HCT-116 [12] = assay: Induction of apoptosis in human HCT116 cells assessed as increase in caspase-3 cleavage at 50 uM by immuno blot analysis; format: functional, cell-based; conditions: TDE = time-dependent effect; how it was run: as §2
HCT-116 [13] = assay: Induction of apoptosis in human HCT116 cells assessed as increase in caspase-9 cleavage at 50 uM by immuno blot analysis; format: functional, cell-based; conditions: TDE = time-dependent effect; how it was run: as §2
[14] = target: Mitogen-activated protein kinase 9 (Homo sapiens) (UniProt P45984); assay: Increase in JNK2 phosphorylation at Thr183/Tyr185 residues in human HCT116 cells at 50 to 200 uM measured up to 12 hrs by Western blot analysis; format: cell-based; conditions: HCT-116; how it was run: as §1
[15] = target: Mitogen-activated protein kinase 8 (Homo sapiens) (UniProt P45983); assay: Increase in JNK1 phosphorylation at Thr183/Tyr185 residues in human HCT116 cells at 50 to 200 uM measured up to 12 hrs by Western blot analysis; format: cell-based; conditions: HCT-116; how it was run: as §1

Sequence of Mitogen-activated protein kinase 8 (Homo sapiens) (P45983 whole entry): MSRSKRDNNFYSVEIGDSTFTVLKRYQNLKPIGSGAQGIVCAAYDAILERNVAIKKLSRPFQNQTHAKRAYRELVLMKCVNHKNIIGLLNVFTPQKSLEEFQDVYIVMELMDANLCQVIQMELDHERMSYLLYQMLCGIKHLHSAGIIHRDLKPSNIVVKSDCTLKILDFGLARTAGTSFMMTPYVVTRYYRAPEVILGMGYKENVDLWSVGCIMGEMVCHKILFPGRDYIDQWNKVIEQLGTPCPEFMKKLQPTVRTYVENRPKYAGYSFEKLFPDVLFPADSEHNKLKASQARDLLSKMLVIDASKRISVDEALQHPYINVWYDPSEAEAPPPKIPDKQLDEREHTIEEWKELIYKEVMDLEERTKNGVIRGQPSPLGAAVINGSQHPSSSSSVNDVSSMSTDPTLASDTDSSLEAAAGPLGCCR
Sequence of Mitogen-activated protein kinase 9 (Homo sapiens) (P45984 whole entry, looked up): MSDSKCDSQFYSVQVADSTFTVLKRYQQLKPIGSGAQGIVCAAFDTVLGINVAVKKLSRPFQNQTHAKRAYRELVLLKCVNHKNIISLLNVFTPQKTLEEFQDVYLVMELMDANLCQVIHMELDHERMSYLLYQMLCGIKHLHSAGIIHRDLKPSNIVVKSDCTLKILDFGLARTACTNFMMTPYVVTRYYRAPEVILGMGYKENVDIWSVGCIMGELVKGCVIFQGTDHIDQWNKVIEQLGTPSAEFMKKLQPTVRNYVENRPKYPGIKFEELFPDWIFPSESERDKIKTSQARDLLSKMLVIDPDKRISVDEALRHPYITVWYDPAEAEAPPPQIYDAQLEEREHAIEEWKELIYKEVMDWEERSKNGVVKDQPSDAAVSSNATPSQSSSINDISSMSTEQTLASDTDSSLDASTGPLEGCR

Compound: COc1ccc([C@@H]2CC(=O)c3c(O)cc(OC(=O)Cc4ccccc4)cc3O2)cc1OC(=O)Cc1ccccc1
- GI50 [1]: 63.9 µM

Compound: COc1ccc([C@@H]2CC(=O)c3c(O)cc(O)cc3O2)cc1O [HESPERETIN]
- viability at 50 µM (HCT-116 [2]): 88%
- Activity (HCT-116 [3]): 2%
- Activity (HCT-116 [4]): 0%
- Activity [5]: 15%
- Activity [6]: Active
- GI50 [1]: 36.1 µM
- Activity (HCT-116 [7]): 9%
- Activity [8]: Active

Compound: COc1ccc([C@@H]2CC(=O)c3c(O)cc(OC(=O)c4ccccc4C)cc3O2)cc1O
- GI50 [1]: 22.9 µM

Compound: COc1ccc([C@@H]2CC(=O)c3c(O)cc(OC(=O)c4ccccc4)cc3O2)cc1O
- GI50 [1]: 16.5 µM

Compound: CCCC(=O)Oc1cc(O)c2c(c1)O[C@H](c1ccc(OC)c(O)c1)CC2=O
- Activity [9]: Active
- viability at 50 µM (HCT-116 [2]): 55%
- Activity (HCT-116 [3]): 5%
- Activity (HCT-116 [4]): 0%
- Activity (HCT-116 [10]): Active
- Activity [11]: Active
- Activity [5]: 50%
- GI50 [1]: 12 µM
- Activity (HCT-116 [12]): Tde
- Activity (HCT-116 [13]): Tde
- Activity (HCT-116 [7]): 39%
- Activity [14]: Active
- Activity [15]: Active

Compound: COc1ccc([C@@H]2CC(=O)c3c(O)cc(OC(=O)c4ccc(C)cc4)cc3O2)cc1OC(=O)c1ccc(C)cc1
- GI50 [1]: 71.7 µM

Compound: C/C=C/C(=O)Oc1cc(O)c2c(c1)O[C@H](c1ccc(OC)c(O)c1)CC2=O
- GI50 [1]: 16.9 µM

Compound: COc1ccc([C@@H]2CC(=O)c3c(O)cc(OC(=O)c4ccccc4)cc3O2)cc1OC(=O)c1ccccc1
- GI50 [1]: 46 µM

Compound: COc1ccc([C@@H]2CC(=O)c3c(O)cc(OC(=O)C(C)(C)C)cc3O2)cc1O
- GI50 [1]: 31.5 µM

Compound: CCCC(=O)Oc1cc(O)c2c(c1)O[C@H](c1ccc(OC)c(OC(=O)CCC)c1)CC2=O
- GI50 [1]: 13.2 µM

Compound: COc1ccc([C@@H]2CC(=O)c3c(O)cc(OC(=O)/C=C/c4ccccc4)cc3O2)cc1OC(=O)/C=C/c1ccccc1
- GI50 [1]: 21 µM

Compound: COc1ccc(C(=O)Oc2cc(O)c3c(c2)O[C@H](c2ccc(OC)c(OC(=O)c4ccc(OC)cc4)c2)CC3=O)cc1
- GI50 [1]: 35.7 µM

Compound: COc1ccc([C@@H]2CC(=O)c3c(O)cc(OC(=O)c4ccccc4C)cc3O2)cc1OC(=O)c1ccccc1C
- GI50 [1]: 48.7 µM
